From ChEMBL document CHEMBL5653631, “A Potent and Selective ULK1 Inhibitor Suppresses Autophagy and Sensitizes Cancer Cells to Nutrient Stress” (iScience, 2018) come the findings set out here.

Test [1] concerns U2OS. In words: Inhibition of autophagy in human U2OS cells assessed as ATG12-positive puncta formation at 100 nM incubated for 2.5 hrs by Fluorescent microscopy based analysis. The class given is functional, cell-based. The procedure, abridged: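 U2OS cells treated 2.5 hr with vehicle or 100 nM AZD8055, with or without 5 μM inhibitor; fixed and immunostained for endogenous ATG12; ATG12-positive puncta (phagophores) assessed by fluorescence microscopy.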

In test [2] the test system is U2OS. In words: Inhibition of autophagy in human U2OS cells expressing […] at 100 nM incubated for 2.5 hrs by Fluorescent microscopy based analysis. The class given is functional, cell-based. The procedure, abridged: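 U2OS cells stably expressing EGFP-DFCP1 treated 2.5 hr with vehicle or 100 nM AZD8055, with or without 5 μM inhibitor; imaged live by fluorescence microscopy; DFCP1-positive objects per cell counted in 20–25 cells per condition; mean ± SEM, two-tailed unpaired t test.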

In test [3] the test system is U2OS. The test is described as follows: Inhibition of autophagy in human U2OS cells assessed as BafA1-induced LC3B-II accumulation by measuring fold change at 100 nM […] by immunoblotting analysis. Type of test: functional. As to conditions: time 4 hrs.
The subject of test [4] is U2OS. The test is described as follows: Inhibition of autophagy in human U2OS cells expressing […] assessed as DFCP1-positive puncta formation by measuring fold change at 100 nM incubated for 2.5 hrs by Fluorescent microscopy based analysis. Type of test: functional. Summed up: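 U2OS cells stably expressing EGFP-DFCP1 (omegasome marker) were treated 2.5 hr with vehicle or 100 nM AZD8055 (mTOR inhibitor used to induce autophagy), with or without 5 μM inhibitor, and imaged live by fluorescence microscopy. DFCP1-positive objects per cell were counted in 20–25 cells per condition and reported as mean ± SEM, with two-tailed unpaired t test.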

Molecules are shown by their SMILES. The source made the active and inactive calls. The rule behind the calls is not given here.

With `COc1ccc(-c2ccc3c(N4CCOC[C@@H]4C)nc(N4CCOC[C@@H]4C)nc3n2)cc1CO` [AZD-8055], the inhibition entry in the test on U2OS [1] and with U2OS [2] was “Active” each time. Also, the figures for the “fold change (FC)” value with U2OS [3] and in the test on U2OS [4] were 2 and 3, respectively.
